# Key:
# [1] = Half life period of the compound.; format: ADME
# In short: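 Half-life was calculated as ln2/koff (first-order decay). koff came from paired fluorescent-probe ligand exchange with recombinant human renin: 5.0×10^-8 M renin, 5.0×10^-7 M probe, pH 7.4 HEPES/octyl glucoside buffer, 37 °C, 5-min preincubation. The two curves were fitted simultaneously, with the probe rate constants held fixed.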
# Renin (Homo sapiens) [2] = molecular target: T1, Renin (Homo sapiens) (UniProt P00797); assay: (§1) Component […] rate constant by the compound against Renin was determined; set-up: unit not given here
# T1 sequence (whole entry): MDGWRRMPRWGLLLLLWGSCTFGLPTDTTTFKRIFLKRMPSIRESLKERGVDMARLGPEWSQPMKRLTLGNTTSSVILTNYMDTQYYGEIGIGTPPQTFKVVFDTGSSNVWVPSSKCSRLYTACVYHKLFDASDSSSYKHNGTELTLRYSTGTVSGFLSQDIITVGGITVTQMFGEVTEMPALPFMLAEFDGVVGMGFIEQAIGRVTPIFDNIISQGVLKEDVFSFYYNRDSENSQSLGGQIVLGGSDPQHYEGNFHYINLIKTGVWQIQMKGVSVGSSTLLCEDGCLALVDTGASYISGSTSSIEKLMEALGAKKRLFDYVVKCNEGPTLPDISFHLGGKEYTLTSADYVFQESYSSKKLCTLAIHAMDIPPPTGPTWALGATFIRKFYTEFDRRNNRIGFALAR
# Renin (Homo sapiens) [3] = molecular target: T1, Renin (Homo sapiens); assay: as §1
half-life [1] [min],Koff (Renin (Homo sapiens) [2]),k on (Renin (Homo sapiens) [3]) [M⁻¹ s⁻¹],SMILES
8.9,0.0013,2e+06,CC(C)C[C@H](O)[C@H](O)[C@H](CC1CCCCC1)NC(=O)[C@@H](CC(=O)N(CC(=O)N(C)CCC(=O)N1CCOCC1)[C@@H](C)c1ccccc1)Cc1csc(N)n1
2.4,0.00481,2.07e+06,CC(C)C[C@H](O)[C@H](O)[C@H](CC1CCCCC1)NC(=O)[C@@H](CC(=O)N(CC(=O)N(C)CCN1CCOCC1)[C@@H](C)c1ccccc1)Cc1csc(N)n1
20.3,0.000569,1.22e+07,CC(C)C[C@H](O)[C@H](O)[C@H](CC1CCCCC1)NC(=O)[C@@H](CC(=O)N(CC(=O)N(C)CCc1ccccn1)CC1(C)CCCCC1)Cc1csc(N)n1
6.6,0.00175,2.28e+06,COC1(CN(CC(=O)N(C)CCc2ccccn2)C(=O)C[C@@H](Cc2csc(N)n2)C(=O)N[C@@H](CC2CCCCC2)[C@@H](O)[C@@H](O)CC(C)C)CCCCC1
49.4,0.000234,8.63e+06,CC(C)C[C@H](O)[C@H](O)[C@H](CC1CCCCC1)NC(=O)[C@@H](CC(=O)N(CC(=O)N(C)CCc1ccccn1)CC1CCCCCC1)Cc1csc(N)n1
8.7,0.00133,5.43e+06,CC(C)C[C@H](O)[C@H](O)[C@H](CC1CCCCC1)NC(=O)[C@@H](CC(=O)N(CC(=O)N(C)CCN(C)C(=O)N1CCOCC1)[C@@H](C)c1ccccc1)Cc1csc(N)n1
8.6,0.00135,6.68e+06,CC(C)C[C@H](O)[C@H](O)[C@H](CC1CCCCC1)NC(=O)[C@@H](CC(=O)N(CC(=O)N(C)CCc1ccccn1)[C@@H](C)c1ccccc1)Cc1csc(N)n1
41.3,0.00028,5.93e+06,CC(C)C[C@H](O)[C@H](O)[C@H](CC1CCCCC1)NC(=O)[C@@H](CC(=O)N(CC(=O)N(C)CCc1ccccn1)CC1CCCCC1)Cc1csc(N)n1
